From PubChem BioAssay
In the library only some 1.9% were active in any assay of this set; here they are far more common.
pCIP destab: lowers stability of the mouse p/CIP coactivator protein. F442A p/CIP-EGFP cells, EGFP fluorescence, 16 h. decrease of EGFP signal, % at 10 µM. hit rate 0.01% among 290,000. AID 1984;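 active means EGFP signal decrease of at least 30% at 10 µM or well 3 SD below plate mean, unless failing retest; inactive means the rest, including hits failing retest or dose response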
DNA FID counter: displaces DNA intercalator in HCV helicase counter-screen | DNA fluorescent intercalator displacement, fluorescence | inhibition, % at 7.9 µM | hit rate 0.17% among 290,000 | AID 1845; in the data active means inhibition above about 37%;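 further: 0% = vehicle and 100% = reference compound; higher means more ethidium bromide displaced from hairpin DNA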
GPR7 antag: blocks human GPR7 receptor signaling | P48145 | GPR7-expressing cells, fluorescence antagonist assay | inhibition, % at 4.4 µM | hit rate 1.1% among 290,000 | AID 1861; in the data active means inhibition above about 16%, passing the limit was not always enough;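 further: cells stimulated with the agonist NPW; 0% = agonist with vehicle and 100% = vehicle without agonist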
HCV NS3 hel inh: blocks Hepatitis C virus NS3 helicase unwinding. NS3 helicase DNA unwinding, Cy5 molecular beacon fluorescence. inhibition, % at 10.9 µM. AID 1800. hit rate 0.56% among 290,000;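 active means inhibition above the mean of all tested compounds plus 3 SD, set per campaign, cut at about 35% in these data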;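 further: 0% = DMSO wells and 100% = thioflavine S control wells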
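System: Hepatitis C virus NS3 helicase domain fragment enzyme | Reagent: Annealed dual-labelled DNA beacon duplex, ATP-started | Compound dosing: 10.9 µM single point, 0.8% DMSO | Incubation: 1 h reaction at 25 °C, ATP-initiated | Technique: Cy5 fluorescence | Evaluation: Percent inhibition from t60/t0 fluorescence ratio | Benchmarks: Low DMSO, high thioflavine S at 110 µM | Replication: Singlicate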
HCV core dimer: blocks dimerization of HCV core protein; AID 1899; inhibition, % at 5 µM; TR-FRET GST/Flag-core106 dimerization, 1536-well; hit rate 0.33% among 300,000;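 active means inhibition above the mean of all tested compounds plus 3 SD, set per screening campaign, cut at about 45% in these data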
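Assay system – GST-tagged and Flag-tagged HCV core protein residues 1-106 · Quantity – core106 proteins, GST 13.5 nM and Flag 17 nM · Benchmarks – unlabelled core106 and no-GST-core106 wells · Read-out basis – percent inhibition of core106 dimerization signal · Detection – time-resolved FRET, ex 340 nm, em 617 and 671 nm · Schedule – 4 h at 22.5 °C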
GPR7 antag conf: confirmation of human GPR7 antagonists | shares compounds with GPR7 antag | GPR7-expressing cells, calcium fluorescence antagonist mode | inhibition, % at 4.4 µM | AID 1952 | hit rate 52% among 2,400; in the data active means inhibition above about 24%;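 further: stimulated with the GPR7 agonist NPW; 0% = agonist plus vehicle and 100% = vehicle alone without agonist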
MCHR1 antagonist: counter-screen for GPR7 antagonists: antagonists of human MCHR1 | AID 2148 | inhibition, % at 4.4 µM | shares compounds with GPR7 antag | MCHR1-expressing cells, fluorescence antagonist assay | hit rate 62% among 2,400; in the data active means inhibition above about 22%;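 further: 0% = vehicle with agonist and 100% = vehicle without agonist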
* hit, by the source's call.

`c1ccc(CN(Cc2ccco2)C(c2ccncc2)c2nnnn2C2CCCC2)cc1` (configuration not stated) gave pCIP destab -5.0, DNA FID counter -5.9, GPR7 antag -6.0, HCV NS3 hel inh 1.9 and HCV core dimer 0.0.
For NC(=O)CC(NC(=O)Cc1ccc(Cl)cc1)c1ccc(N2CCC(Cc3ccccc3)CC2)c([N+](=O)[O-])c1 (configuration not stated) the results were pCIP destab 2.0, DNA FID counter -13.0, GPR7 antag -6.1, HCV NS3 hel inh 25.8 and HCV core dimer -2.5.
`Cc1cccc(NC(=O)CSc2nnc(-c3ccco3)c(-c3ccco3)n2)c1` gave pCIP destab -5.1, DNA FID counter -3.6, GPR7 antag -8.5 and HCV NS3 hel inh 10.0.
Screening CCn1c(C)nc2cc(N)ccc21 returned pCIP destab -1.7, DNA FID counter 22.6, GPR7 antag 27.3*, HCV NS3 hel inh 4.0, HCV core dimer -3.6, GPR7 antag conf -10.2 and MCHR1 antagonist 1.0.
Screening CC(=O)[C@@H]1[C@@H]2C(=O)N(c3ccc(F)c(Cl)c3)C(=O)[C@@H]2C2c3ccccc3C=CN21 (some centres not stated) returned pCIP destab -6.9, DNA FID counter -16.0, GPR7 antag -1.0, HCV NS3 hel inh 7.2 and HCV core dimer 31.6.
`CC1CCCC(NC(=O)CNC(=S)N(Cc2ccccc2)Cc2cccs2)C1C` (configuration not stated) gave pCIP destab -4.6, DNA FID counter -22.7, GPR7 antag 21.6*, HCV NS3 hel inh 10.2, HCV core dimer 4.0, GPR7 antag conf 32.0* and MCHR1 antagonist 24.1*.
Screening COCCCC1CCN(C(=O)C2CCC(=O)N(Cc3ccccc3F)C2)CC1 (configuration not stated) returned pCIP destab -3.8, DNA FID counter -46.9, GPR7 antag -8.3 and HCV NS3 hel inh 3.1.
Screening O=C(NCc1ccncc1)Nc1ccc(F)cc1 returned pCIP destab 5.1, DNA FID counter -0.6, GPR7 antag 31.2*, HCV NS3 hel inh -1.9, HCV core dimer -3.3, GPR7 antag conf -7.3 and MCHR1 antagonist -9.6.
Screening COc1cc([N+](=O)[O-])ccc1NC(=O)Cn1ccsc1=N returned pCIP destab -0.7, DNA FID counter 10.0, GPR7 antag -12.4, HCV NS3 hel inh -9.9 and HCV core dimer 0.3.
For O=C1CC(Nc2ccccc2)C(=O)N1c1ccc(N2CCOCC2)cc1 (configuration not stated) the results were pCIP destab 5.8, DNA FID counter -4.2, GPR7 antag -10.8, HCV NS3 hel inh 3.2 and HCV core dimer 5.0.
`COc1ccc(N2CCN(c3oc(COc4ccc(Cl)cc4)nc3C#N)CC2)cc1` gave pCIP destab 0.6, DNA FID counter -2.5, GPR7 antag 38.9*, HCV NS3 hel inh -6.7, HCV core dimer 14.3, GPR7 antag conf 40.1* and MCHR1 antagonist 32.7*.
Screening Cc1ccc(C(=O)Nc2ccc(N3CCN(C(=O)c4cccs4)CC3)cc2)c(Cl)c1 returned pCIP destab -10.1, DNA FID counter -38.8, GPR7 antag -10.6, HCV NS3 hel inh 15.8 and HCV core dimer -4.5.
O=C(Nc1ccc(N2CCN(c3ncccc3C(F)(F)F)CC2)nc1)c1cccs1 was read as pCIP destab -26.4, DNA FID counter -23.6, GPR7 antag 21.3*, HCV NS3 hel inh 5.5, HCV core dimer -1.7, GPR7 antag conf 35.3* and MCHR1 antagonist 80.5*.
For O=c1c2c(nc3cc(-c4ccc(F)cc4)[nH]n13)CCC2 the results were pCIP destab -20.6, DNA FID counter -2.6, GPR7 antag 29.5*, HCV NS3 hel inh 18.2, HCV core dimer -9.6, GPR7 antag conf -13.3 and MCHR1 antagonist 8.3.
CCOC(=O)N1CCN(C(=O)CSc2nnc3[nH]c(=O)c(C)c(C)n23)CC1 was read as HCV core dimer 1.3.
O=C(Nc1ccc(F)cc1Cl)C1=COCCO1 was read as HCV core dimer -0.5.
For COc1ccc(/C=C2\CCc3ccccc3C2=O)cc1O the results were pCIP destab 4.7, DNA FID counter -14.1, GPR7 antag 25.3*, HCV NS3 hel inh -11.0, HCV core dimer 16.5, GPR7 antag conf 29.6* and MCHR1 antagonist 33.7*.
Screening O=C(CC(=O)NN=C1CCCCCC1)NCc1cccnc1 returned pCIP destab -1.0, DNA FID counter -6.3, GPR7 antag 5.8, HCV NS3 hel inh 1.8 and HCV core dimer -1.6.
For CCOC(=O)CNC(=S)SC the results were pCIP destab -1.6, DNA FID counter -1.1, GPR7 antag -15.5, HCV NS3 hel inh -8.4 and HCV core dimer 0.5.
Cc1cc(C)cc(NC(=O)c2nnn(Cc3cc(C)ccc3C)c2N)c1 was read as pCIP destab -2.6, DNA FID counter -8.5, GPR7 antag 50.6*, HCV NS3 hel inh -13.4, HCV core dimer 5.6, GPR7 antag conf 86.7* and MCHR1 antagonist 91.3*.
For COc1ccc(NC(=O)COc2ccccc2Cc2ccccc2)cc1S(N)(=O)=O the results were pCIP destab -6.2, DNA FID counter -28.0, GPR7 antag 42.0*, HCV NS3 hel inh -22.1, HCV core dimer 4.1, GPR7 antag conf 45.1* and MCHR1 antagonist 57.3*.
For CCOC(=O)Cn1c(COc2ccccc2OC)[n+](C)c2ccccc21 the results were HCV core dimer 0.3.
COc1ccnc(Oc2ccc(F)cc2)c1C(=O)N/C=N/OCc1ccc(F)cc1 was read as pCIP destab 9.5, DNA FID counter -10.8, HCV NS3 hel inh -5.9, HCV core dimer -6.4 and MCHR1 antagonist 12.8.
For COc1ccc(NC(=O)CN(C)C(=O)c2cccc(S(=O)(=O)N3CCN(Cc4ccccc4)CC3)c2)cc1 the results were pCIP destab -26.9, DNA FID counter -16.1, GPR7 antag 35.3*, HCV NS3 hel inh -18.3, HCV core dimer 1.0, GPR7 antag conf 31.0* and MCHR1 antagonist 45.9*.
`Cc1ccccc1OCCNc1cc(N2CCNCC2)ccc1[N+](=O)[O-]` gave pCIP destab -5.2, DNA FID counter 25.5, GPR7 antag 30.3*, HCV NS3 hel inh -68.5, HCV core dimer -9.0, GPR7 antag conf 47.5* and MCHR1 antagonist 66.1*.
Screening CCOc1ccc(/C=C/C(=O)c2ccccc2)cc1 returned pCIP destab -1.7, DNA FID counter -14.0, GPR7 antag 11.7, HCV NS3 hel inh -1.2 and HCV core dimer 13.7.
Cc1cccc2cc(C3CC(c4ccco4)=NN3S(C)(=O)=O)c(Cl)nc12 (configuration not stated) was read as pCIP destab -1.0, DNA FID counter -18.5, GPR7 antag 21.9*, HCV NS3 hel inh 32.5, HCV core dimer 6.5, GPR7 antag conf 2.4 and MCHR1 antagonist 11.5.
